Assay results taken from ChEMBL document CHEMBL5149991 (J Med Chem, 2021).

Experiments:
Histamine H2 receptor [1] = target: T1, Histamine H2 receptor (Homo sapiens, UniProt P25021); experiment: Displacement of [3H]UR-DE257 from human histamine H2 receptor stably expressed in baculovirus infected Sf9 cell membrane co-expressing RG-Salpha S incubated for 60 mins by scintillation counting analysis; assay type: cell membranes
Histamine H3 receptor = Histamine H3 receptor (Homo sapiens, UniProt Q9Y5N1); experiment: Displacement of [3H]UR-PI294 from human histamine H3 receptor stably expressed in baculovirus infected Sf9 cell membrane co-expressing G-alphai2 and G-beta1gamma2 incubated for 60 mins by scintillation counting analysis; assay type: cell membranes
Method in brief: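 hH3R + Gαi2 + Gβ1γ2 expressed in Sf9 membranes. […] Mean ± SEM from N independent experiments in triplicate.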

D(2) dopamine receptor [2] = target: T2, D(2) dopamine receptor (Homo sapiens, UniProt P14416); experiment: Displacement of [3H]N-methylspiperone from human D2 long receptor stably expressed in HEK293T cells co-expressing luciferase and CEK incubated for 140 mins by radioligand competition binding based assay; assay type: cell-based
D(3) dopamine receptor [3] = target: T3, D(3) dopamine receptor (Homo sapiens, UniProt P35462); experiment: Displacement of [3H]N-methylspiperone from human D3 receptor stably expressed in HEK293T cells co-expressing luciferase and CEK incubated for 140 mins by radioligand competition binding based assay; assay type: cell-based
Histamine H2 receptor [4] = target: T1, Histamine H2 receptor; experiment: Agonist activity at human histamine H2 receptor stably expressed in HEK293T cells co-expressing ARRB2 incubated for 60 mins by beta-arrestin2 recruitment assay; assay type: functional, cell-based
Histamine H2 receptor [5] = target: T1, Histamine H2 receptor; experiment: Agonist activity at human histamine H2 receptor stably expressed in baculovirus infected Sf9 cell membrane co-expressing RG-Salpha S incubated for 90 mins by [35S]GTPgammaS binding based liquid scintillation counting method; assay type: functional, cell membranes
D(2) dopamine receptor [6] = target: T2, D(2) dopamine receptor; assay type: functional, cell-based, HEK293T
D(3) dopamine receptor [7] = target: T3, D(3) dopamine receptor; experiment: Agonist activity at human D3 receptor stably expressed in HEK293T cells co-expressing ElucN-betaarr2 hD3R-ElucC by beta-arrestin2 recruitment assay; assay type: functional, cell-based
Histamine H1 receptor = Histamine H1 receptor (Homo sapiens, UniProt P35367)
Histamine H4 receptor = Histamine H4 receptor (Homo sapiens, UniProt Q9H3N8)
Histamine H2 receptor [8] = target: T1, Histamine H2 receptor; experiment: Agonist activity at human histamine H2 receptor stably expressed in HEK293T cells co-expressing NlucN-mGs/hH2R-NlucC assessed as induction of mini-Gs protein recruitment using furimazine as substrate measured for 45 mins by luminescence assay
[9] = Chemical stability in pH 7.4 buffer measured at 0 to 2 weeks by HPLC analysis; assay type: physicochemical; details: time 0-2 weeks
Histamine H2 receptor [10] = target: T4, Histamine H2 receptor (Cavia porcellus, UniProt P47747); experiment: Agonist activity at guinea pig histamine H2 receptor stably transfected in HEK293T cells co-expressing NlucN-mGs/gpH2R-NlucC by mini-G protein recruitment assay; assay type: functional, cell-based
Histamine H2 receptor [11] = target: T4, Histamine H2 receptor; experiment: Agonist activity at histamine H2 receptor in spontaneous beating guinea pig right atrium assessed as increase in heart beat; assay type: functional, tissue-based, Right cardiac atrium
[12] = target: Histamine H2 receptor (Cavia porcellus) (UniProt P47747); experiment: Agonist activity at guinea pig histamine H2 receptor stably transfected in HEK293T cells co-expressing NlucN-mGs/gpH2R-NlucC assessed as maximum efficacy at 100 uM by mini-G protein recruitment assay relative to histamine; assay type: functional, cell-based
[13] = target: Histamine H2 receptor (Cavia porcellus) (UniProt P47747); experiment: Agonist activity at histamine H2 receptor in spontaneous beating guinea pig right atrium assessed as increase in heart beat at 30 uM relative to histamine; assay type: functional, tissue-based; details: Right cardiac atrium

T1 sequence (P25021 whole entry): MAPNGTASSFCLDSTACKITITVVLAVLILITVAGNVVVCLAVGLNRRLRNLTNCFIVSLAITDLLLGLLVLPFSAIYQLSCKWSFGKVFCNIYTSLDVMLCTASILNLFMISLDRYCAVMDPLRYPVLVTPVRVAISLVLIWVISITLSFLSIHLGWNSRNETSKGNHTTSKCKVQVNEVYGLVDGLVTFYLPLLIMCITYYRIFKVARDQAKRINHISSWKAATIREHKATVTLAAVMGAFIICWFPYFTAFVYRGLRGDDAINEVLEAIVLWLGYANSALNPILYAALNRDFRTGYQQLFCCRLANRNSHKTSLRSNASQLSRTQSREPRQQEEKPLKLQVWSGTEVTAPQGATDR
Sequence of Histamine H3 receptor (Q9Y5N1 whole entry): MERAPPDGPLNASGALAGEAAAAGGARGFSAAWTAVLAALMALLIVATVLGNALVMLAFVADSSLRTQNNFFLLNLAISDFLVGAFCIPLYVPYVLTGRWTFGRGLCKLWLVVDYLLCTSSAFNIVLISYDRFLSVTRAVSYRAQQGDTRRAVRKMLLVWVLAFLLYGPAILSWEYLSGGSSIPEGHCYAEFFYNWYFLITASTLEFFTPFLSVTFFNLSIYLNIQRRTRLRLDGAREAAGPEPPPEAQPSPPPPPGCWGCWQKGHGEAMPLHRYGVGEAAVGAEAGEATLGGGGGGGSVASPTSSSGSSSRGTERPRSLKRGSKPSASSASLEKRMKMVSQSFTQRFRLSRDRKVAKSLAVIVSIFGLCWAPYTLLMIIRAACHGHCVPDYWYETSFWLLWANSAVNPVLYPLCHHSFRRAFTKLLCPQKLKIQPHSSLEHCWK
T4 sequence (P47747 whole entry): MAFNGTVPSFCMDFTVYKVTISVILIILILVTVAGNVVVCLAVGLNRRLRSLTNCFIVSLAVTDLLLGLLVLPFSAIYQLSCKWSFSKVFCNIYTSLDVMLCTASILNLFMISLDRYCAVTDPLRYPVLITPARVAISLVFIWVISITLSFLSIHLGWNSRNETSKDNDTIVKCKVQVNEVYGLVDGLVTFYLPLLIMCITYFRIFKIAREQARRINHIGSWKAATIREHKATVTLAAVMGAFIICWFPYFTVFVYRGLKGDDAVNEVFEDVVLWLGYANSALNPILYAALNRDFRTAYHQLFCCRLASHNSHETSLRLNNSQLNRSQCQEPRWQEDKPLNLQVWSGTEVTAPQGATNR
Sequence of Histamine H2 receptor (Cavia porcellus) (P47747 whole entry): as above
Sequence of Histamine H4 receptor (Q9H3N8 whole entry): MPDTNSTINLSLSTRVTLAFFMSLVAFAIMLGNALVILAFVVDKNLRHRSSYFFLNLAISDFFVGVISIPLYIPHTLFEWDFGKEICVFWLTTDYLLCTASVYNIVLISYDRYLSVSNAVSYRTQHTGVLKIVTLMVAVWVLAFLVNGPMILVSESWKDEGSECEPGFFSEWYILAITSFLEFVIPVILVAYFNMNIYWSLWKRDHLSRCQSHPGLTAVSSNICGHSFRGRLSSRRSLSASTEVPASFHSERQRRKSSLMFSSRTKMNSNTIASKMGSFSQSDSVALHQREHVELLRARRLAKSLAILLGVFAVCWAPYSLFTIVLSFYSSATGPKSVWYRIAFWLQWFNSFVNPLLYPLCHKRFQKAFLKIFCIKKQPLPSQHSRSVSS
T2 sequence (P14416 whole entry): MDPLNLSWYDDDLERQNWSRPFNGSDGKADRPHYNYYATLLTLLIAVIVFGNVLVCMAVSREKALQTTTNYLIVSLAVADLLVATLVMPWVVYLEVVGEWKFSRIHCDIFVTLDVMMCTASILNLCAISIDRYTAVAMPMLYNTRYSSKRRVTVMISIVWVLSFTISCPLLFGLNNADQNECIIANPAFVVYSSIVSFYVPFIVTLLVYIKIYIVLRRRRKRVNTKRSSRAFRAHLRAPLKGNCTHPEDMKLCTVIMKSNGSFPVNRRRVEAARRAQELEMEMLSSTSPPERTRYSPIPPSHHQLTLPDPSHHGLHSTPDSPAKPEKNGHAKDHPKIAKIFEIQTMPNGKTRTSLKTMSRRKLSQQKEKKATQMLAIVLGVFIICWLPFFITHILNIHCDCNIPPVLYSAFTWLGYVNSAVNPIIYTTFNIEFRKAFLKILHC
T3 sequence (P35462 whole entry): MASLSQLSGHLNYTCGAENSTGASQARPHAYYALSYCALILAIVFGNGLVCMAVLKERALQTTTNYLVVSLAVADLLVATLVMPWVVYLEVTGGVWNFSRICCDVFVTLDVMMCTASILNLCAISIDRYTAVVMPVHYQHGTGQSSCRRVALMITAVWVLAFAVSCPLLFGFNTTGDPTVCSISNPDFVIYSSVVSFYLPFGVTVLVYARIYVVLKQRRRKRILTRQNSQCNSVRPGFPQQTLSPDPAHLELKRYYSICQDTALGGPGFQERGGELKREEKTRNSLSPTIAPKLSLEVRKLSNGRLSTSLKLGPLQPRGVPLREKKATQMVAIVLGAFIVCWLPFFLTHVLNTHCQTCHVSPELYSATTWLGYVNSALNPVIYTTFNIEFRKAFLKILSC
Sequence of Histamine H1 receptor (P35367 whole entry): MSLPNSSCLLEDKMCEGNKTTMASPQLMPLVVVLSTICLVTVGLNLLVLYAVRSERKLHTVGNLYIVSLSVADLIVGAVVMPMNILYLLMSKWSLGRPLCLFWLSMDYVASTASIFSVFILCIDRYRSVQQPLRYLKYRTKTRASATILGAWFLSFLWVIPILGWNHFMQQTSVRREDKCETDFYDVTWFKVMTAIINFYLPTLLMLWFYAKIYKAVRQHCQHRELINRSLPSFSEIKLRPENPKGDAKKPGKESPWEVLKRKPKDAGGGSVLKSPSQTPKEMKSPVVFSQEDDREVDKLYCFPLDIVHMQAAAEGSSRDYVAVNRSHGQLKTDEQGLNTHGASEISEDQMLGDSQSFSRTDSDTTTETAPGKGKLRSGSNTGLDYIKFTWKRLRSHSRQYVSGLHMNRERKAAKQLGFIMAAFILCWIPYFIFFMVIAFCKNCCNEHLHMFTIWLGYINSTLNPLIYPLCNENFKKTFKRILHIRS

| Structure (SMILES) | Ki (Histamine H2 receptor [1]) [nM] | Ki (Histamine H3 receptor) [nM] | Ki (D(2) dopamine receptor [2]) [nM] | Ki (D(3) dopamine receptor [3]) [nM] | EC50 (Histamine H2 receptor [4]) [nM] | EC50 (Histamine H2 receptor [5]) [nM] | EC50 (D(2) dopamine receptor [6]) [nM] | EC50 (D(3) dopamine receptor [7]) [nM] | Kd (Histamine H1 receptor) [nM] | Ki (Histamine H1 receptor) [nM] | Kd (Histamine H4 receptor) [nM] | Ki (Histamine H4 receptor) [nM] | EC50 (Histamine H2 receptor [8]) [nM] | Stability [9] | EC50 (Histamine H2 receptor [10]) [nM] | EC50 (Histamine H2 receptor [11]) [nM] | Emax [12] [%] | Emax [13] [%] |
| --- | --- | --- | --- | --- | --- | --- | --- | --- | --- | --- | --- | --- | --- | --- | --- | --- | --- | --- |
| CC(CNC(=O)/N=C(\N)NCCCc1nnc(N)s1)C1CCCCC1 (stereo not drawn) | 19.5 | 2750 | 1620 | 234 | 135 | 13.2 | > 10000 | 1350 | 4.5 | 7410 | 16 | 12600 | 10.7 | – | – | – | – | – |
| Cc1ccc(CC(C)CNC(=O)/N=C(\N)NCCCc2nnc(N)s2)cc1.O=C(O)C(F)(F)F.O=C(O)C(F)(F)F (stereo not drawn) | – | 2340 | 1070 | 2040 | – | – | – | > 10000 | 4.5 | 1350 | 16 | 6920 | – | Stable | 14.8 | 95.5 | – | – |
| C[C@@H](NC(=O)/N=C(\N)NCCCc1nnc(N)s1)c1ccccc1 | 12.9 | > 10000 | > 10000 | 3240 | 282 | – | > 10000 | 1070 | 4.5 | > 10000 | 16 | > 10000 | 20 | – | 25.1 | 2.88 | 90 | 98 |
| CCCCCCNC(=O)/N=C(\N)NCCCc1nnc(N)s1 | 5.13 | > 10000 | > 10000 | 589 | 1070 | – | > 10000 | 813 | 4.5 | 5010 | 16 | > 10000 | 6.03 | – | 2.29 | 4.79 | 96 | 106 |
| N/C(=N\C(=O)NCCCCCCNC(=O)/N=C(\N)NCCCc1nnc(N)s1)NCCCc1nnc(N)s1 | 5.25 | 10000 | 955 | – | 407 | 34.7 | 1120 | – | 4.5 | 3550 | 16 | > 10000 | 20 | – | – | – | – | – |
| CC(NC(=O)/N=C(\N)NCCCc1nnc(N)s1)c1cccc(F)c1 (stereo not drawn) | 8.13 | > 10000 | > 10000 | 661 | 75.9 | – | > 10000 | 1910 | 4.5 | 10500 | 16 | > 10000 | 8.13 | – | 6.92 | 0.912 | 93 | 110 |
